In PMC10639087 (Science signaling, 2023):

Tests used:
[1] = molecular target: T1, LSM12 (like-Sm protein 12) (Homo sapiens, UniProt Q3MHD2); assay: […]-NAADP displacement, PVDF filter binding
[2] = molecular target: T2, JPT2 (Jupiter microtubule-associated homolog 2) (Homo sapiens, UniProt Q9H910); assay: biolayer interferometry, biotinylated protein on streptavidin sensor; assay type: binding
T2 sequence (Q9H910 1-190): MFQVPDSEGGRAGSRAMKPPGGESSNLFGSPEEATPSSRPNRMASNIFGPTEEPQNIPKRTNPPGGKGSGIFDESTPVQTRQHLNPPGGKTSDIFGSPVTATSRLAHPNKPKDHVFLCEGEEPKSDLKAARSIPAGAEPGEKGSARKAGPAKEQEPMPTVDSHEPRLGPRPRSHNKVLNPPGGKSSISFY
Summary of the method: (§1)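 Recombinant human protein, expressed in E. coli BL21 Star (DE3) as an N-terminal 6xHis-GST-TEV fusion, was biotinylated (NHS-LC-biotin) and moved into 110 mM KCl, 10 mM NaCl, 20 mM Hepes pH 7.2 with 1% BSA. SAX sensors were equilibrated 30 s, loaded with 70 nM bait for 15 s, and re-equilibrated 60 s. They were exposed to NAADP (1:2 serial dilutions, 500 to 15.6 nM), then dissociated 210 to 300 s.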

[3] = molecular target: T2, JPT2 (Jupiter microtubule-associated homolog 2); assay: […]-NAADP displacement, PVDF filter binding
[4] = molecular target: T1, LSM12 (like-Sm protein 12); assay: biolayer interferometry, biotinylated protein on streptavidin sensor; assay type: binding
Summary of the method: as §1

T1 sequence (Q3MHD2 whole entry): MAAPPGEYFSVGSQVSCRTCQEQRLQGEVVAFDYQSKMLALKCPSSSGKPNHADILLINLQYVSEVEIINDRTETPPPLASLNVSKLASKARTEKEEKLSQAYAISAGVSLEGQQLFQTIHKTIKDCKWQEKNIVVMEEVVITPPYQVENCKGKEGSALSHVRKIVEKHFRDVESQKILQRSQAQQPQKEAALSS

IC50 [1]	Kd [2]	IC50 [3]	Kd [4]	SMILES
0.703 ± 0.1 nM	5.71 ± 1.8 nM	1.09 ± 0.1 nM	2.03 ± 0.41 nM	Nc1ncnc2c1ncn2[C@@H]1O[C@H](COP(=O)(O)OP(=O)(O)OC[C@H]2O[C@@H]([n+]3cccc(C(=O)O)c3)[C@H](O)[C@@H]2O)[C@@H](O)[C@H]1OP(=O)(O)O [NAADP]
40.3 ± 25 nM	52.9 ± 8.6 nM	15.9 ± 4 nM	126 ± 35.6 nM	NC(=O)c1ccc[n+]([C@@H]2O[C@H](COP(=O)(O)OP(=O)(O)OC[C@H]3O[C@@H](n4cnc5c(N)ncnc54)[C@H](OP(=O)(O)O)[C@@H]3O)[C@@H](O)[C@H]2O)c1 [NADP]
